A selection: hits, their analogues and other compounds. The true share with any hit is near 4.8%.
Efflux pump inh – blocks antifungal efflux pumps in multiplex yeast assay; S. cerevisiae Candida pump triplex, Nile Red efflux; inhibition, % at 10 µM; actives 0.44% (n = 330,000); AID 485275;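 active means plate passing quality check with inhibition over a set limit, or well fluorescence over plate mean plus 4 SD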;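 further: Nile Red retained in pooled yeast measured as flow cytometry median fluorescence; 0% = buffer negative control and 100% = Enniatin B positive control; higher means more Nile Red kept so more efflux inhibition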
WT yeast gro inh – growth inhibition of WT yeast, mitochondrial fusion screen | mitochondrial fusion phenotypic screen, WT strain | inhibition, % at 10 µM | actives 2.1% (n = 190,000) | AID 1362; in the data active means inhibition above about 58%; tested in S. cerevisiae
T cruzi inh – T. cruzi replication inhibition; T. cruzi beta-gal in NIH3T3, luminescence, 90 h; inhibition, % (no concentration beside the values); actives 1.4% (n = 300,000);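 active means mean inhibition across valid replicates above about 55%, limit read from the data; inconclusive means mean below that limit but half or more replicates reach it; inactive means mean below it, under half of replicates reach it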;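 further: signal also drops with host cell toxicity which is not excluded here; 0% = plate median of DMSO wells and 100% = zero luminescence signal; higher percent means less beta-gal luminescence so fewer parasites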
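Material: NIH/3T3 host cells with β-galactosidase reporter T. cruzi; Input: 5,000 host fibroblasts per well; Medium: DMEM, 2% fetal bovine serum; Compound: 50 nL DMSO compound solution per well; Schedule: 3 h host attachment, then at least 90 h co-culture; Detection: luminescent β-galactosidase signal after 60 min lysis.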
Mot1-301 SUMO – SUMOylation pathway inhibition by Mot1-301 growth rescue; S. cerevisiae Mot1-301 growth rescue, ATP luminescence, 38.5C; percent above DMSO median, 100 means doubled; growth rescue, % at 18.8 µM; actives 1% (n = 320,000);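 active means every valid replicate shows activation above 250% relative to neutral control wells; inactive means the rest, any valid replicate at or below 250%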;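 further: OY570 slx delta 5 strain wells were the positive control but not used for scaling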
CSC inhib – blocks cancer stem cells; cancer stem cell-like cells viability, luminescence; AID 2717; actives 1.1% (n = 300,000); inhibition, % at 7.5 µM; in the data active means inhibition above about 75%; inconclusive means no clear call, values can overlap the other calls; tested in HMLE shEcad cells
Beta cell apopt – blocks beta cell apoptosis; INS-1E cytokine-induced death, ATP luminescence, 48 h; percent of positive-control rescue, neutral wells zero; protection from apoptosis, % (no concentration beside the values); actives 0.8% (n = 300,000); AID 435005;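 active means Every replicate reaches about 75%, or at least half do and their mean reaches it too, limit read from the data; inconclusive means At least half of replicates reach the limit but their mean does not; inactive means Under half of replicates reach the limit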;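 further: 0% = cytokine-treated negative control wells and 100% = positive control rescue; higher means more ATP so stronger rescue from cytokine killing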
* hit, by the source's call; ? = inconclusive; nt = not tested or not shown; + = active, no number.

SMILES	Efflux pump inh	WT yeast gro inh	T cruzi inh	Mot1-301 SUMO	CSC inhib	Beta cell apopt
Brc1ccccc1/C=N/Nc1ccc2ccccc2n1	-0.1	68.6*	48.0	12.2	-8.1	0.1
Cc1cccc(CN2CCN(C(c3ccccc3)c3ccc(Cl)cc3)CC2)c1 (stereo unspecified)	0.0	65.8*	17.6	-9.0	85.5*	60.7
CC1(C)C=Cc2c(c3c(c4c(=O)c(-c5ccc(O)cc5)coc24)OC(C)(C)CC3)O1	-0.2	71.4*	52.7	133.9	100.2*	4.6
O=C(NCC1CCCN(Cc2cccc(C(F)(F)F)c2)C1)c1ccc(F)cc1 (stereo unspecified)	-0.1	9.3	57.0*	113.9	-0.3	-5.5
Clc1ccc(C2[C@H]3CN(Cc4cccnc4)[C@H](c4ccccc4)C34CC2(c2ccccc2)C4)cn1 (stereo partly specified)	0.2	nt	56.2*	60.5	16.3	6.6
CC(C)CCCN1C(N(C)C)=NC[C@@H]1C	-0.1	nt	nt	8.0	-18.1	-5.9
Cc1sc2nc(C3CC3)nc(SCC(=O)N3CCc4ccccc4C3)c2c1C	0.1	52.6	21.0	-8.3	21.0	-10.2
c1cnc(N2CCN(c3nc4ccccc4n4cnnc34)CC2)nc1	-0.1	16.3	-14.4	-4.7	nt	-10.8
c1ccc(C(c2ccccc2)N2CCN(c3nc4ccccc4n4cnnc34)CC2)cc1	0.4	16.7	nt	600.6	31.7	108.1*
CCOc1ccc(-n2cc(-c3ccccc3)c3c(N4CCOCC4)ncnc32)cc1	0.0	59.4*	-0.7	-3.7	104.3*	13.8
Cc1ccc(-c2nc(CN3CCCCC3c3cccc(F)c3)c(C)o2)o1 (stereo unspecified)	-0.1	9.8	9.4	-7.8	-1.8	-9.3
CC12CCC(=O)N1C(C(=O)NNC(=O)c1ccc(F)cc1)CS2 (stereo unspecified)	0.2	nt	-9.2	341.0	-9.5	-5.1
CC(C)(C)NC(=O)C(c1ccc(O)cc1)N(C(=O)Cn1nnc(-c2ccc(F)cc2)n1)c1ccccc1F (stereo unspecified)	0.2	21.8	50.4	nt	-1.8	-2.8
Nn1c(SCC(=O)Nc2ccc3c(c2)OCCO3)nncc1=O	0.1	nt	-8.1	10.1	-15.8	-7.9
COc1cccc(CN2CC(C(=O)NCCN3CCOC3=O)CCC2=O)c1 (stereo unspecified)	-0.1	nt	-9.7	-16.8	-2.0	-3.1
O=C(N=C1SCC(=O)N1c1ccccc1Cl)c1ccccc1	nt	77.5*	-9.3	nt	nt	nt
Cc1ccc(NC(=O)C(=O)NCCCN2CCCC2=O)cc1	-0.1	nt	1.5	433.1*	-2.9	nt
CC(C)=C1C2CCC1C1C(=O)N(c3nc(-c4ccccc4)c(C)s3)C(=O)C21 (stereo unspecified)	-0.3	58.8*	-8.6	-12.1	4.3	-5.5
Cc1ccc(C2CC(c3cccs3)=NN2C(=O)CCl)cc1 (stereo unspecified)	0.0	nt	59.0*	2.6	28.7	-10.2
COC(=O)c1cc2ccccc2c(-c2c(OC)c(C(=O)OC)cc3ccccc23)c1OC	-0.1	72.3*	46.7	-2.9	21.3	-3.7
Clc1ccc(OCCN2CCN(c3ncnc4sccc34)CC2)cc1	-0.1	49.2	-18.5	45.6	18.5	106.0*
COc1cc(/C=C2/SC(=S)NC2=O)ccc1OS(=O)(=O)c1ccc(C)cc1	-0.2	73.4*	-23.9	41.6	102.4*	38.8
CC(=O)Oc1ccc(N2C(=O)C3C4C=CC(CO)(O4)C3C2=O)cc1 (stereo unspecified)	-0.3	22.6	-15.7	32.2	2.6	-5.7
Cc1ccc(NC(=S)N2CCN(C(=O)c3ccccc3)CC2)c(C)c1	-0.1	-7.1	-18.7	439.7*	-13.5	-0.6
CC(C)OC(=O)CCCCCN1C(=O)CSC1=S	0.3	-15.6	56.1*	-8.9	5.3	-5.6
COc1cc(CNCCc2c[nH]c3ccccc23)ccc1OCc1ccccc1F	0.0	-1.3	54.6*	-0.2	+	21.4
CC(CN1CCN(C)CC1)OC(=O)c1ccccc1Cl (stereo unspecified)	0.1	-8.7	24.1	345.7*	0.3	-1.5
O=C(COC(=O)C12CC3CC(CC(C3)C1)C2)NC12CC3CC(CC(C3)C1)C2	0.0	80.4*	-4.1	140.8	12.5	-1.5
Cc1ccc(Cl)cc1NC(=S)NCCCSC1CCCCC1	-0.1	86.2*	35.4	nt	24.6	10.9
